A word on the MIC: it is the least concentration at which growth counts as inhibited. A high value points to a need for much substance.

We go through 17 compounds from ChEMBL document CHEMBL1157001, “Synthesis and antibacterial evaluation of isoxazolinyl oxazolidinones: Search for potent antibacterial” (2009).

Values after ≈ are worked out from the molar mass of the structure shown. Active and inactive are the calls of the source. No cut-off for these calls is given here.

For one assay, the system named is Enterococcus faecalis. Nature of the assay: Antibacterial activity against Enterococcus faecalis MTCC 439 after 24 hrs. Format: functional. The conditions noted are these: MTCC 439, 24 h. In a few lines:
(§1)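 Broth microdilution MIC per NCCLS protocol in Mueller Hinton broth. Strains grown on nutrient agar at 37 °C for 24 h, then suspended in normal saline with 0.05% Tween 20. Inoculum was a McFarland-matched suspension diluted into medium. Compounds were dissolved in DMSO at 1 mg/mL stock and serially twofold diluted, top concentration 50 µg/mL. Plates incubated 35 °C, moist dark chamber, 24 h. MIC read spectrophotometrically.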

The test system of another assay is Escherichia coli. Nature of the assay: Antibacterial activity against Escherichia coli ATCC 9637 after 24 hrs. Format: functional, organism-based. In outline:
as §1

In the next assay the test system is Klebsiella pneumoniae. In words: Antibacterial activity against Klebsiella pneumoniae ATCC 27736 after 24 hrs. Format: functional. The conditions noted are these: ATCC 27736, 24 h. In outline:
as §1

For the next assay, the system named is Bacillus cereus. In words: Antibacterial activity against Bacillus cereus MTCC 430 after 24 hrs. Format: functional. The conditions noted are these: MTCC 430, 24 h. In a few lines: as §1
The subject of assay [1] is Staphylococcus aureus. Nature of the assay: Antibacterial activity against methicillin-resistant Staphylococcus aureus ATCC 70069 after 24 hrs. Particulars: ATCC 70069, 24 h. It counts as functional.
For assay [2], the system named is Staphylococcus aureus. Nature of the assay: Antibacterial activity against […] Staphylococcus aureus ATCC 29213 after 24 hrs. Particulars: ATCC 29213, 24 h. It counts as functional.
In assay [3] the test system is Staphylococcus aureus. In words: Antibacterial activity against floxacin and methicillin-resistant Staphylococcus aureus ATCC 25923 after 24 hrs. Format: functional. Particulars: ATCC 25923, 24 h.
In another assay the test system is Streptococcus pyogenes. Nature of the assay: Antibacterial activity against Streptococcus pyogenes after 24 hrs. Format: functional. In outline:
as §1

A further assay has as its system Pseudomonas aeruginosa. Nature of the assay: Antibacterial activity against Pseudomonas aeruginosa ATCC BAA427 after 24 hrs. Format: functional, organism-based. In outline: as §1

Regarding `CC(=O)NC[C@H]1CN(c2ccc(N3CCN(C(=O)C4CC(c5ccc(Cl)c(Cl)c5)=NO4)CC3)c(F)c2)C(=O)O1` (mixture of isomers), the MIC against Enterococcus faecalis was 0.329 µM; in the assay on Klebsiella pneumoniae, 0.329 µM; in the assay with Bacillus cereus, 0.156 µM; against Staphylococcus aureus [1], 0.329 µM; in the assay with Staphylococcus aureus [2], 2.7 µM; against Staphylococcus aureus [3], 0.329 µM. The MIC against Streptococcus pyogenes was 0.329 µM. In addition, the outcome in the assay on Escherichia coli and with Pseudomonas aeruginosa was inactive.
For `CC(=O)NC[C@H]1CN(c2ccc(N3CCN(C(=O)C4CC(c5cccc(C(F)(F)F)c5)=NO4)CC3)c(F)c2)C(=O)O1` (mixture of isomers), the MIC came to 1.35 µM against Enterococcus faecalis; 2.7 µM against Klebsiella pneumoniae; 1.35 µM in the assay on Bacillus cereus; 1.35 µM in the assay on Staphylococcus aureus [1]; 2.7 µM against Staphylococcus aureus [2]; 1.35 µM against Staphylococcus aureus [3]. The compound also had an MIC in the assay with Streptococcus pyogenes of 1.35 µM. Also, the result with Escherichia coli and in the assay with Pseudomonas aeruginosa was inactive.
With `CC(=O)NC[C@H]1CN(c2ccc(N3CCN(C(=O)C4CC(c5ccc(C(F)(F)F)cc5)=NO4)CC3)c(F)c2)C(=O)O1` (mixture of isomers), the MIC in the assay with Enterococcus faecalis was 0.329 µM; in the assay on Klebsiella pneumoniae, 0.676 µM; against Bacillus cereus, 0.676 µM; against Staphylococcus aureus [1] it was 0.676 µM; in the assay on Staphylococcus aureus [2] it was 2.7 µM; with Staphylococcus aureus [3] it was 0.676 µM. For the same compound, the MIC in the assay with Streptococcus pyogenes was determined as 0.676 µM. Also, the outcome with Escherichia coli and in the assay on Pseudomonas aeruginosa was inactive.
Regarding `CC(=O)NC[C@H]1CN(c2ccc(N3CCN(C(=O)C4CC(c5ccccc5)=NO4)CC3)c(F)c2)C(=O)O1` (mixture of isomers), the MIC with Enterococcus faecalis, with Klebsiella pneumoniae, in the assay on Bacillus cereus, against Staphylococcus aureus [1], in the assay with Staphylococcus aureus [2] and against Staphylococcus aureus [3] was 24.6 µM throughout. Also, in the assay with Streptococcus pyogenes, the MIC was determined as 24.6 µM. Also, the outcome with Escherichia coli and in the assay on Pseudomonas aeruginosa was inactive.
As for `CC(=O)NC[C@H]1CN(c2ccc(N3CCN(C(=O)C4CC(c5cccs5)=NO4)CC3)c(F)c2)C(=O)O1` (mixture of isomers), the MIC in the assay with Enterococcus faecalis is 24.3 µM; in the assay on Klebsiella pneumoniae it was 6.06 µM; with Bacillus cereus, 6.06 µM; in the assay on Staphylococcus aureus [1], 24.3 µM; against Staphylococcus aureus [2], 24.3 µM; in the assay on Staphylococcus aureus [3] it was 6.06 µM. This compound also gave an MIC against Streptococcus pyogenes of 12.1 µM. Further, the outcome in the assay on Escherichia coli and with Pseudomonas aeruginosa was inactive.
Turning to `CC(=O)NC[C@H]1CN(c2ccc(N3CCN(C(=O)C4CC(c5ccsc5)=NO4)CC3)c(F)c2)C(=O)O1` (mixture of isomers), the MIC against Enterococcus faecalis amounted to 12.1 µM; in the assay on Klebsiella pneumoniae it was 6.06 µM; in the assay on Bacillus cereus it was 12.1 µM; in the assay on Staphylococcus aureus [1] it was 6.06 µM; against Staphylococcus aureus [2], 24.3 µM; against Staphylococcus aureus [3], 12.1 µM. In the assay on Streptococcus pyogenes, this compound registered an MIC of 12.1 µM. Also, the outcome with Escherichia coli and with Pseudomonas aeruginosa was inactive.
In the case of `CC(=O)NC[C@H]1CN(c2ccc(N3CCN(C(=O)C4CC(c5ccccn5)=NO4)CC3)c(F)c2)C(=O)O1` (mixture of isomers), the MIC with Enterococcus faecalis was determined as 0.372 µM; against Klebsiella pneumoniae, 0.765 µM; in the assay with Bacillus cereus, 0.765 µM; against Staphylococcus aureus [1] it was 1.53 µM; against Staphylococcus aureus [2] it was 1.53 µM; with Staphylococcus aureus [3], 0.765 µM. In addition, the MIC against Streptococcus pyogenes was found to be 0.372 µM. The result in the assay on Escherichia coli and in the assay on Pseudomonas aeruginosa was inactive.
On to `CC(=O)NC[C@H]1CN(c2ccc(N3CCN(C(=O)C4CC(c5ccc(F)cc5)=NO4)CC3)c(F)c2)C(=O)O1` (mixture of isomers), for which the MIC against Enterococcus faecalis was 0.74 µM; against Klebsiella pneumoniae, 1.48 µM; against Bacillus cereus, 0.74 µM; in the assay on Staphylococcus aureus [1] it was 0.74 µM; against Staphylococcus aureus [2] it was 0.74 µM; in the assay on Staphylococcus aureus [3], 0.74 µM. Further, in the assay on Streptococcus pyogenes, it took 0.74 µM to inhibit growth (MIC). Also, the outcome in the assay on Escherichia coli and in the assay on Pseudomonas aeruginosa was inactive.
As to `CC(=O)NC[C@H]1CN(c2ccc(N3CCN(C(=O)C4CC(c5ccc(Cl)cc5)=NO4)CC3)c(F)c2)C(=O)O1` (mixture of isomers), the MIC in the assay with Enterococcus faecalis turned out to be 0.35 µM; in the assay on Klebsiella pneumoniae it was 0.166 µM; in the assay with Bacillus cereus, 0.35 µM; against Staphylococcus aureus [1] it was 0.35 µM; in the assay with Staphylococcus aureus [2] it was 2.87 µM; against Staphylococcus aureus [3] it was 0.166 µM. In addition, it took 0.349 µM to inhibit growth in the assay on Streptococcus pyogenes (MIC). Also, the outcome in the assay with Escherichia coli and in the assay on Pseudomonas aeruginosa was inactive.
On to `COc1ccc(C2=NOC(C(=O)N3CCN(c4ccc(N5C[C@H](CNC(C)=O)OC5=O)cc4F)CC3)C2)cc1O` (mixture of isomers), for which the MIC with Enterococcus faecalis was found to be 0.342 µM; in the assay with Klebsiella pneumoniae, 0.342 µM; against Bacillus cereus, 0.342 µM; against Staphylococcus aureus [1], 0.703 µM; in the assay with Staphylococcus aureus [2] it was 0.703 µM; in the assay with Staphylococcus aureus [3], 0.342 µM. Further, in the assay on Streptococcus pyogenes, the MIC worked out at 0.703 µM. For the same compound, the result in the assay with Escherichia coli and in the assay with Pseudomonas aeruginosa was inactive.
With `CC(=O)NC[C@H]1CN(c2ccc(N3CCN(C(=O)C4CC(c5ccc6c(c5)OCO6)=NO4)CC3)c(F)c2)C(=O)O1` (mixture of isomers), the MIC worked out at 0.344 µM in the assay with Enterococcus faecalis; 0.163 µM against Klebsiella pneumoniae; 0.344 µM against Bacillus cereus; 0.344 µM with Staphylococcus aureus [1]; 2.82 µM in the assay with Staphylococcus aureus [2]; 0.163 µM against Staphylococcus aureus [3]. The same compound came in with an MIC against Streptococcus pyogenes of 0.344 µM. The outcome in the assay on Escherichia coli and in the assay on Pseudomonas aeruginosa was inactive.
For `CC(=O)NC[C@H]1CN(c2ccc(N3CCN(C(=O)C4CC(c5ccc(C)cc5)=NO4)CC3)c(F)c2)C(=O)O1` (mixture of isomers), the MIC in the assay with Enterococcus faecalis came to 0.746 µM; against Klebsiella pneumoniae it was 0.363 µM; in the assay on Bacillus cereus, 0.363 µM; in the assay on Staphylococcus aureus [1] it was 1.49 µM; against Staphylococcus aureus [2], 2.98 µM; in the assay with Staphylococcus aureus [3] it was 0.363 µM. Moreover, the MIC against Streptococcus pyogenes was 0.746 µM. The outcome in the assay with Escherichia coli and in the assay on Pseudomonas aeruginosa was inactive.
Turning to `CC(=O)NC[C@H]1CN(c2ccc(N3CCN(C(=O)C4CC(c5cccc([N+](=O)[O-])c5)=NO4)CC3)c(F)c2)C(=O)O1` (mixture of isomers), the MIC in the assay on Enterococcus faecalis amounted to 0.0866 µM; against Klebsiella pneumoniae, 0.704 µM; against Bacillus cereus, 0.162 µM; in the assay on Staphylococcus aureus [1], 0.704 µM; with Staphylococcus aureus [2] it was 0.704 µM; in the assay on Staphylococcus aureus [3] it was 0.343 µM. Further, the MIC in the assay with Streptococcus pyogenes turned out to be 0.704 µM. In addition, the result in the assay with Escherichia coli and in the assay with Pseudomonas aeruginosa was inactive.
Turning to `CC(=O)NC[C@H]1CN(c2ccc(N3CCN(C(=O)C4CC(c5ccco5)=NO4)CC3)c(F)c2)C(=O)O1` (mixture of isomers), the MIC is 0.781 µM in the assay on Enterococcus faecalis; 1.56 µM against Klebsiella pneumoniae; 1.56 µM against Bacillus cereus; 1.56 µM against Staphylococcus aureus [1]; 6.25 µM with Staphylococcus aureus [2]; 0.781 µM against Staphylococcus aureus [3]. The compound also displayed an MIC against Streptococcus pyogenes of 0.781 µM. Further, the outcome with Escherichia coli and with Pseudomonas aeruginosa was inactive.
`CC(=O)NC[C@H]1CN(c2ccc(N3CCN(C(=O)C4CC(c5ccc(F)c(F)c5)=NO4)CC3)c(F)c2)C(=O)O1` (mixture of isomers): the MIC in the assay on Enterococcus faecalis amounted to 0.349 µM; in the assay on Klebsiella pneumoniae, 0.716 µM; in the assay on Bacillus cereus, 0.349 µM; in the assay on Staphylococcus aureus [1], 0.349 µM; against Staphylococcus aureus [2], 0.716 µM; against Staphylococcus aureus [3] it was 0.349 µM. The same compound gave an MIC in the assay on Streptococcus pyogenes of 0.349 µM. Moreover, the result in the assay on Escherichia coli and with Pseudomonas aeruginosa was inactive.
Turning to `CC(=O)NC[C@H]1CN(c2ccc(N3CCOCC3)c(F)c2)C(=O)O1` [LINEZOLID], the MIC against Enterococcus faecalis was determined as 9.26 µM (≈ 3.12 µg/mL); in the assay with Klebsiella pneumoniae it was 4.63 µM (≈ 1.56 µg/mL); against Bacillus cereus it was 2.31 µM (≈ 0.781 µg/mL); with Staphylococcus aureus [1], 4.63 µM (≈ 1.56 µg/mL); against Staphylococcus aureus [2], 9.26 µM (≈ 3.12 µg/mL); against Staphylococcus aureus [3], 4.63 µM (≈ 1.56 µg/mL). The MIC against Streptococcus pyogenes was 4.63 µM (≈ 1.56 µg/mL).
Turning to `CN[C@H](CC(C)C)C(=O)N[C@H]1C(=O)N[C@@H](CC(N)=O)C(=O)N[C@H]2C(=O)N[C@H]3C(=O)N[C@H](C(=O)N[C@H](C(=O)O)c4cc(O)cc(O)c4-c4cc3ccc4O)[C@H](O)c3ccc(c(Cl)c3)Oc3cc2cc(c3O[C@@H]2O[C@H](CO)[C@@H](O)[C@H](O)[C@H]2O[C@H]2C[C@](C)(N)[C@H](O)[C@H](C)O2)Oc2ccc(cc2Cl)[C@H]1O` [VANCOMYCIN], the MIC came out at 0.525 µM (≈ 0.761 µg/mL) in the assay with Enterococcus faecalis; 0.262 µM (≈ 0.38 µg/mL) in the assay with Klebsiella pneumoniae; 0.128 µM (≈ 0.185 µg/mL) against Bacillus cereus; 4.21 µM (≈ 6.1 µg/mL) against Staphylococcus aureus [1]; 1.05 µM (≈ 1.52 µg/mL) in the assay with Staphylococcus aureus [2]; 0.262 µM (≈ 0.38 µg/mL) in the assay with Staphylococcus aureus [3]. The MIC against Streptococcus pyogenes worked out at 0.262 µM (≈ 0.38 µg/mL).
